pIC50: −log10 of the molar value. Calls of active or inactive are those of the source. The calls are words filed in the database; no cut-off is given here.
Assays:
[1] = system: CCRF-CEM; assay: Growth inhibition of human CCRF-CEM cells after 48 hrs by cell culture assay; assay type: functional; conditions: read-out: ID50 (the source's name)
Summary of the method: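 CCRF-CEM human lymphoblastic leukemia cells, which lack cystathionase and need exogenous L-cysteine, grown in culture with test lactone; growth inhibition expressed as ID50 (M).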

[2] = system: CCRF-SLT; assay: Growth inhibition of human CCRF-SLT cells in presence of cystathionine; assay type: functional, cell-based
Summary of the method: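 Cystathionase-containing CCRF-SLT cell line, able to grow on cystathionine, cultured with test lactone in medium supplemented with cystathionine and, in parallel, without it; growth inhibition compared between the two media.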

[3] = system: CCRF-CEM; assay: Growth inhibition of human CCRF-CEM cells after 48 hrs by cell culture assay in presence of 1 x 10^-4 M L-cysteine; assay type: functional; conditions: read-out: ID50 (the source's name)

Compound | pIC50 [1] | pIC50 [3] | growth inhibition (GI) [2]
C=C1C(=O)OC(C)(C)C1C (stereo not drawn) | 4.68 | – | Active
C=C1C(=O)OC[C@@]2(CC)CC[C@H]3C(=C)C(=O)O[C@@H]3[C@@H]12 | – | 7.47 | –
C=C[C@]12CC[C@H]3C(=C)C(=O)O[C@@H]3[C@H]1C(=C)C(=O)OC2 | – | 7.47 | –
C=C1C(=O)O[C@H]2CCC[C@@H]1C2 (relative stereo) | 4.80 | – | Active
C=C[C@@]12COC(=O)C(=C)[C@@H]1[C@H]1OC(=O)C(=C)[C@@H]1[C@@H](O)C2 [VERNOLEPIN] | – | 6.37 | –

More lines, main results first:

pIC50 [1] | pIC50 [3] | Compound | growth inhibition (GI) [2]
5.15 | – | C=C1C(=O)OC[C@H]2[C@H]3CC[C@@H](C3)[C@@H]12 | –
5.68 | – | C=C(C(=O)OC)[C@H]1CCC[C@H]2C(=C)C(=O)O[C@H]12 (relative stereo) | –
4.82 | – | C=C1C(=O)O[C@@H]2CCC[C@@H](O)[C@H]12 (relative stereo) | Active
5.57 | – | C=C1C(=O)O[C@@H]2CC[C@@H](O)[C@H]12 (relative stereo) | –
6.17 | – | C=C[C@]12CCCC[C@H]1C(=C)C(=O)OC2 (relative stereo) | –
